# Assay results reported in ChEMBL document CHEMBL4024760, “Specific Inhibition of Bacterial β-Glucuronidase by Pyrazolo[4,3-c]quinoline Derivatives via a pH-Dependent Manner To Suppress Chemotherapy-Induced Intestinal Toxicity” (J Med Chem, 2017).
# Columns and labels:
# beta-glucuronidase = target: T1, beta-glucuronidase (Homo sapiens, UniProt P08236); experiment: Inhibition of N-terminal His-tagged human beta-glucuronidase expressed in Escherichia coli BL21 (DE3) assessed as residual activity using pNPG as substrate at 10 uM preincubated for 30 mins followed by substrate addition measured after 1 hr relative to control; settings: probe pNPG, read-out: Activity
# T1 sequence (P08236 whole entry): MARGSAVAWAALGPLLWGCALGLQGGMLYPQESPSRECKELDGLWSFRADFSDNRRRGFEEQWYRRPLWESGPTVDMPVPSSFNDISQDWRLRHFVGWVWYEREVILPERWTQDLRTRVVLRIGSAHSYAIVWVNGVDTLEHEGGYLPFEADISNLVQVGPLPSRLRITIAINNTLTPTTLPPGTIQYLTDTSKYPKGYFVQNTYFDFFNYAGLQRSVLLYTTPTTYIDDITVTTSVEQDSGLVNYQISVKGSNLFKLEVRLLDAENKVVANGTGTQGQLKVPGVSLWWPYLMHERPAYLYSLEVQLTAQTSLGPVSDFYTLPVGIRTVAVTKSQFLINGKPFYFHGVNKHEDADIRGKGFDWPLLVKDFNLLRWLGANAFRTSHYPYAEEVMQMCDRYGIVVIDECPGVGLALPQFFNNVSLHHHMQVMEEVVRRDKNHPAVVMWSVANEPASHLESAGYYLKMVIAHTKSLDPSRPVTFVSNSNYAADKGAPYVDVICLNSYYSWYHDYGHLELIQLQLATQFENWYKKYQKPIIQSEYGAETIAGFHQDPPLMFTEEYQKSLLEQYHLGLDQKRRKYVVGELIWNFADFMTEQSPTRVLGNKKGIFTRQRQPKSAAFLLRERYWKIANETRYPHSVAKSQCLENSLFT
# Escherichia coli [1] = experiment: Inhibition of N-terminal His-tagged Escherichia coli beta-glucuronidase expressed in Escherichia coli BL21 (DE3) assessed as residual activity using pNPG as substrate at 10 uM preincubated for 30 mins followed by substrate addition measured after 1 hr relative to control
# Method in brief: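 Purified E. coli βG (20 ng) preincubated with 10 μM compound for 30 min at 37 °C in PBS pH 7.5 with 10% DMSO and 0.05% BSA. pNPG (20 mM stock) then added for 1 h, quenched with 2 N NaOH, and read at OD405. Result given as % activity versus a 10% DMSO control; n = 3.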
# [2] = Inhibition of N-terminal His-tagged Escherichia coli beta-glucuronidase expressed in Escherichia coli BL21 (DE3) using pNPG as substrate preincubated for 30 mins followed by substrate addition measured after 1 hr
# Method in brief: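 Purified E. coli βG (20 ng) preincubated 30 min at 37 °C with compound (0.64–10 000 nM) in PBS pH 7.5 containing 10% DMSO and 0.05% BSA. pNPG (20 mM stock) then added for 1 h, quenched with 2 N NaOH, and pNP read at 405 nm. IC50 derived from a four-parameter curve fit; SD of n = 3.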
# Escherichia coli [3] = experiment: Toxicity against Escherichia coli BL21(DE3) assessed as effect on cell growth at 100 uM after 6 hrs
# Method in brief: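 BL21(DE3) E. coli (diluted to OD600 0.1 in LB after overnight growth) incubated with compound at a final 100 μM, shaking at 37 °C for 6 h. Growth measured by OD600; viability given as % of the untreated control.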
# [4] = system: Escherichia coli BL21(DE3); experiment: Inhibition of beta-glucuronidase in Escherichia coli BL21 (DE3) using pNPG as substrate at 50 uM preincubated for 30 mins followed by substrate addition measured after 1 hr relative to control
# Method in brief: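 BL21(DE3) E. coli grown overnight and diluted to OD600 0.1 in LB. Cells treated with compound (50, 10 or 2 μM) for 30 min at 37 °C, then pNPG (40 mM stock) added for 1 h. Cells pelleted at 6000g; supernatant quenched with NaOH and read at OD405. Activity given as % of a 1% DMSO control.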
SMILES,"activity at 1 h, 10 µM (beta-glucuronidase)",Activity (Escherichia coli [1]),IC50 [2],inhibition [4],Activity (Escherichia coli [3])
Nc1n[nH]c2c1c(Nc1ccccc1O)nc1ccccc12,85.6%,12%,0.613 µM,–,–
Cc1ccccc1Nc1nc2ccccc2c2[nH]nc(N)c12,93.6%,14.8%,0.673 µM,–,–
COc1cc(/C=C2\CN(C(=O)CN(C)C)C/C(=C\c3cc(OC)c(OC)c(OC)c3)C2=O)cc(OC)c1OC,92.4%,34.1%,–,–,–
COc1ccc(-c2cc3ccccc3nc2C2CC(c3cc(OC)c(OC)c(OC)c3)=NN2C(N)=S)cc1 (configuration not stated),89.5%,114%,–,–,–
Cc1ccc(Nc2nc3ccc(Cl)cc3c3[nH]nc(N)c23)cc1,91.5%,6.13%,0.0144 µM,> 80%,Toxic
Nc1n[nH]c2c1c(Nc1ccc(Cl)cc1)nc1cc(F)ccc12,92.8%,6.78%,0.0296 µM,–,–
Nc1n[nH]c2c1c(Nc1ccc(O)cc1)nc1ccccc12,106%,8.67%,0.626 µM,–,–
"O=C(O)[C@@H](O)[C@H]1OC(=O)[C@H](O)[C@H]1O [D-SACCHARIC ACID 1,4-LACTONE]",33.5%,75.7%,> 10 µM,–,–
COc1ccc(-c2nc3c4ccoc4c4ccccc4c3[nH]2)cc1,85.4%,112%,–,–,–
Nc1ccc(Nc2nc3ccccc3c3[nH]nc(N)c23)cc1,62.2%,11.3%,0.598 µM,–,–
Cc1cc2c(n1CCCN(C)CCCn1c(C)cc3c1C(=O)c1ccccc1C3=O)C(=O)c1ccccc1C2=O,79.8%,73.5%,–,–,–
Nc1n[nH]c2c1c(Nc1ccc(Cl)cc1)nc1ccc(Cl)cc12,88.2%,6.35%,0.0556 µM,> 80%,Toxic
Nc1n[nH]c2c1c(Nc1ccc(Cl)cc1)nc1ccccc12,98.8%,4.57%,0.0348 µM,> 80%,Toxic
Nc1n[nH]c2c1c(Nc1ccc(Cl)cc1)nc1ccc(Br)cc12,107%,16.4%,0.018 µM,> 80%,Toxic
Cc1cccc2c1nc(Nc1ccc(Cl)cc1)c1c(N)n[nH]c12,88.3%,9.04%,0.238 µM,–,–
Nc1n[nH]c2c1cnc1ccccc12,79.4%,99.3%,–,–,–
Nc1n[nH]c2c1c(Nc1ccccc1)nc1ccccc12,106%,2.33%,–,–,–

# The next lines start with results.
"activity at 1 h, 10 µM (beta-glucuronidase)",Activity (Escherichia coli [1]),IC50 [2],inhibition [4],SMILES,Activity (Escherichia coli [3])
96.5%,107%,–,–,O=C1S/C(=C/c2ccc3cc(F)ccc3n2)C(=O)N1CCN1CCCCC1,–
85.9%,109%,–,–,O=C(O)CN1C(=O)S/C(=C/c2ccc3cc(F)ccc3n2)C1=O,–
78.5%,112%,–,–,NC(=S)N/N=C/c1ccc2cc(F)ccc2n1,–
84.6%,99.1%,–,–,COc1ccc(-c2cc3cc(F)ccc3nc2/C=C2\SC(=O)NC2=O)cc1,–
91.5%,6.84%,0.0381 µM,> 80%,Cc1ccc(Nc2nc3cc(F)ccc3c3[nH]nc(N)c23)cc1,Toxic
82.2%,114%,–,–,Fc1ccc(-c2cc(-c3ccc4cc(F)ccc4n3)nn2-c2ccccc2)cc1,–
87.9%,111%,–,–,CCOC(=O)CN1C(=O)S/C(=C/c2ccc3cc(F)ccc3n2)C1=O,–
80.2%,112%,–,–,CN(C)CCCN1C(=O)S/C(=C/c2ccc3cc(F)ccc3n2)C1=O,–
